Data published in ChEMBL document CHEMBL2146385, “Synthesis and antiviral evaluation of bis(POM) prodrugs of (E)-[4'-phosphono-but-2'-en-1'-yl]purine nucleosides” (Eur J Med Chem, 2012).
Active and inactive are the calls of the source. The calls are words filed in the database; no cut-off is given here.

Experiments:
Vaccinia virus = assay: Antiviral activity against Vaccinia virus infected in HEL assessed as inhibition of virus-induced cytopathicity after 3 days; type: functional, organism-based; details: Orthopoxvirus vaccinia, 72 h
Human alphaherpesvirus 1 [1] = assay: Antiviral activity against HSV1 KOS infected in HEL assessed as inhibition of virus-induced cytopathicity after 3 days; type: functional, organism-based; details: Human alphaherpesvirus 1, KOS, 72 h
Human alphaherpesvirus 2 = assay: Antiviral activity against HSV2 G infected in HEL assessed as inhibition of virus-induced cytopathicity after 3 days; type: functional, organism-based; details: Human alphaherpesvirus 2, strain G, 72 h
How it was run: (§1)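 Confluent cell monolayers infected with 100 CCID50 of virus in the presence of test compound at 100, 20,... μM. Cytopathicity was scored once it was complete in untreated infected controls.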

Human alphaherpesvirus 1 [2] = assay: Antiviral activity against acyclovir-resistant thymidine kinase deficient HSV1 KOS infected in HEL assessed as inhibition of virus-induced cytopathicity after 3 days; type: functional, organism-based; details: Human alphaherpesvirus 1, KOS, 72 h
Human alphaherpesvirus 3 [3] = assay: Antiviral activity against VZV OKA expressing thymidine kinase infected in HEL cells assessed as inhibition of virus-induced cytopathogenicity after 3 days; type: functional, cell-based; details: Human alphaherpesvirus 3, strain Oka vaccine, 72 h
Human alphaherpesvirus 3 [4] = assay: Antiviral activity against thymidine kinase-deficient VZV 07/1 infected in human HEL cells assessed as reduction of virus-induced cytopathogenicity after 3 days; type: functional, organism-based; details: Human alphaherpesvirus 3, 07/1, HEL, 72 h
[5] = Cytotoxicity against HEL assessed as minimum compound concentration causes microscopically detectable alteration of cell morphology after 3 days; type: cell-based; details: human, HEL cells
[6] = Cytotoxicity against HEL after 3 days; type: cell-based; details: human, HEL cells
How it was run: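 HEL cells were seeded at 5×10^3 cells/well and allowed to grow for 24 h, then given medium with varying compound concentrations. After 3 days at 37 °C, cells were counted with a Coulter counter.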

[7] = test system: Human immunodeficiency virus 1; assay: Antiviral activity against HIV1 3B infected in human CEM cells assessed as inhibition of virus-induced giant cell formation after 4 days; type: functional, organism-based; details: Human immunodeficiency virus 1, 3B, CCRF-CEM, 96 h
How it was run: (§2)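 Human CEM cells (~3×10^5 cells/cm3) were infected with 100 CCID50 of HIV-1(IIIB) or HIV-2(ROD) per ml and seeded into wells containing compound dilutions. After 4 days at 37 °C, giant cell formation was examined microscopically.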

[8] = test system: Human immunodeficiency virus 2; assay: Antiviral activity against HIV2 ROD infected in human CEM cells assessed as inhibition of virus-induced giant cell formation after 4 days; type: functional, organism-based; details: Human immunodeficiency virus 2, ISOLATE ROD, CCRF-CEM, 96 h; how it was run: as §2
L1210 = assay: Cytotoxicity against mouse L1210 cells; type: cell-based
CCRF-CEM = assay: Cytotoxicity against human CEM cells; type: cell-based
HeLa = assay: Cytotoxicity against human HeLa cells; type: cell-based
[9] = Selectivity index, ratio of CC50 for human CEM cells to EC50 for HIV2 ROD; type: toxicity, cell-based, CCRF-CEM; details: read-out: Ratio CC50/EC50
[10] = test system: Vesicular stomatitis virus; assay: Antiviral activity against Vesicular stomatitis virus infected in MDCK assessed as inhibition of virus-induced cytopathicity after 3 days; type: functional, organism-based
Influenza A virus [11] = assay: Antiviral activity against Influenza A virus H1N1 infected in MDCK assessed as inhibition of virus-induced cytopathicity after 3 days; type: functional, organism-based
Influenza A virus [12] = assay: Antiviral activity against Influenza A virus H3N2 infected in MDCK assessed as inhibition of virus-induced cytopathicity after 3 days; type: functional, organism-based
Influenza B virus = assay: Antiviral activity against Influenza B virus infected in MDCK assessed as inhibition of virus-induced cytopathicity after 3 days; type: functional, organism-based
Human respirovirus 3 = assay: Antiviral activity against Parainfluenza-3 virus infected in african green monkey Vero assessed as inhibition of virus-induced cytopathicity after 3 days; type: functional, organism-based; how it was run: as §1
[13] = test system: Mammalian orthoreovirus 1; assay: Antiviral activity against Reovirus-1 infected in african green monkey Vero assessed as inhibition of virus-induced cytopathicity after 3 days; type: functional, organism-based; how it was run: as §1
Sindbis virus = assay: Antiviral activity against Sindbis virus infected in african green monkey Vero assessed as inhibition of virus-induced cytopathicity after 3 days; type: functional, organism-based; how it was run: as §1
Punta Toro virus = assay: Antiviral activity against Punta Toro virus infected in african green monkey Vero assessed as inhibition of virus-induced cytopathicity after 3 days; type: functional, organism-based; how it was run: as §1
[14] = test system: Vesicular stomatitis virus; assay: Antiviral activity against Vesicular stomatitis virus infected in human HeLa assessed as inhibition of virus-induced cytopathicity after 3 days; type: functional, organism-based
Coxsackievirus B4 = assay: Antiviral activity against Coxsackievirus B4 infected in human HeLa assessed as inhibition of virus-induced cytopathicity after 3 days; type: functional, organism-based; how it was run: as §1
[15] = test system: Respiratory syncytial virus; assay: Antiviral activity against Respiratory syncytial virus infected in human HeLa assessed as inhibition of virus-induced cytopathicity after 3 days; type: functional, organism-based; how it was run: as §1

Row | Compound | EC50 (Vaccinia virus) [µM] | EC50 (Human alphaherpesvirus 1 [1]) [µM] | EC50 (Human alphaherpesvirus 2) [µM] | EC50 (Human alphaherpesvirus 1 [2]) [µM] | EC50 (Human alphaherpesvirus 3 [3]) [µM] | EC50 (Human alphaherpesvirus 3 [4]) [µM] | MCC at 72 h [5] [µM] | CC50 at 72 h [6] [µM] | EC50 [7] [µM] | EC50 [8] [µM] | IC50 (L1210) [µM] | IC50 (CCRF-CEM) [µM] | IC50 (HeLa) [µM] | selectivity ratio [9] | Activity [10] | Activity (Influenza A virus [11]) | Activity (Influenza A virus [12]) | Activity (Influenza B virus) | Activity (Human respirovirus 3) | Activity [13] | further results
1 | CC(C)(C)C(=O)OCOP(=O)(C/C=C/Cn1cnc2c(N)nc(N)nc21)OCOC(=O)C(C)(C)C | > 20 | 20 | 20 | 20 | 6.8 | 12 | > 100 | 36 | 6.6 | 6.3 | 128 | 46 | 128 | 7.3 | inactive | inactive | inactive | inactive | inactive | inactive | Activity (Sindbis virus): inactive; Activity (Punta Toro virus): inactive; Activity [14]: inactive; Activity (Coxsackievirus B4): inactive; Activity [15]: inactive
2 | COc1nc(N)nc2c1ncn2C/C=C/CP(=O)(OCOC(=O)C(C)(C)C)OCOC(=O)C(C)(C)C | 16 | 6 | 6.5 | 7.5 | 0.1 | 0.5 | > 100 | 1.6 | > 0.4 | 0.28 | 37 | 8 | 37 | 28.5 | inactive | inactive | inactive | inactive | inactive | inactive | Activity (Sindbis virus): inactive; Activity (Punta Toro virus): inactive; Activity [14]: inactive; Activity (Coxsackievirus B4): inactive; Activity [15]: inactive
